Consider 34 compounds from ChEMBL document CHEMBL1123670, “Inhibitors of cyclic AMP phosphodiesterase. 2. Structural variations of N-cyclohexyl-N-methyl-4-[(1,2,3,5-tetrahydro- 2-oxoimidazo[2,1-b]quinazolin-7-yl)-oxy]butyramide (RS-82856)” (J Med Chem, 1987).

Structures are written as SMILES.

Experiment [1] deals with Phosphodiesterase; PDE3 & PDE4 (Homo sapiens) (UniProt P27815+Q14432+Q08499+Q07343+Q13370+Q08493). Kind of experiment: In vivo inhibition of cyclic AMP phosphodiesterase from dog heart. The gist of the method: (§1)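 Cyclic AMP phosphodiesterase prepared from human platelets (IC50, nM) or from rat or dog heart tissue (IC25, nM). Each agent tested at five inhibitor concentrations in triplicate. IC50/IC25 read graphically from the dose-response curve.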

Experiment [2] is filed under the species Homo sapiens. Nature of the experiment: Inhibition of ADP-induced platelet aggregation at 100 uM concentration. The class given is functional.
Another experiment concerns the target Phosphodiesterase 3 (Homo sapiens, UniProt Q14432+Q13370). Nature of the experiment: In vitro inhibition of cyclic AMP phosphodiesterase from human platelets.
The nature of experiment [3]: In vivo inhibition of cyclic AMP phosphodiesterase from rat heart. The following applies: in the assay text read “In vitro” for “In vivo”. The gist of the method: as §1
A short description of experiment [4]: Inhibition of ADP-induced platelet aggregation. Format: functional. In outline:
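ADP-induced platelet aggregation. Read-out is the rate of change in percentage transmission of the primary aggregation phase after 5 min incubation. Each agent tested at five concentrations in triplicate, with experiments repeated at least twice using platelets from different donors. IC50 (μM) determined graphically.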

The species named for experiment [5] is Homo sapiens. Nature of the experiment: Ratio of IC50 of inhibition of platelet aggregation to IC50 of inhibition of platelet PDE (Efficacy index). The class given is functional. In outline: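 Efficacy index is the IC50 for inhibition of ADP-induced platelet aggregation divided by the IC50 for human platelet PDE inhibition. Both IC50s come from graphical dose-response curves (five concentrations, triplicate).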

[6] abbreviates: Canis lupus familiaris; in the assay text read “In vitro” for “In vivo”; target entry is the homologue from another species.
[7] abbreviates: Canis lupus familiaris; target entry is the homologue from another species; in the assay text read “In vitro” for “In vivo”.

Usually IC25 stands for the concentration at which the effect reaches the 25% level. A high value points to a need for much substance. Usually IC50 stands for the concentration that inhibits the measured activity by half. For `CN1C(=O)CN2Cc3cc(OCCCC(=O)N(C)C4CCCCC4)ccc3N=C21`, it took 39000 nM to reach the 25% level in experiment [1] (setting [6]) (IC25). The half-inhibitory concentration (IC50) result in the experiment listed under Homo sapiens [2] is given as “Not Active”; against Phosphodiesterase 3, 76000 nM.
As to `O=C1CN2Cc3cc(OCCCC(=O)N(CCO)C4CCCCC4)ccc3N=C2N1`, in experiment [3], it took 70 nM to reach the 25% level (IC25). Besides, the 50% inhibitory concentration (IC50) turned out to be 2850 nM in experiment [4] and 12.5 nM against Phosphodiesterase 3. For the same compound, the Ratio in the experiment filed under Homo sapiens [5] came to 228.
Taken in the same sequence, the figures for `O=C1CN2Cc3cc(OCCCC(=O)N4CCOCC4)ccc3N=C2N1` were 7000 nM, 53000 nM, 1600 nM and 33.
The like results for `CN(C(=O)CCCCCCOc1ccc2c(c1)CN1CC(=O)NC1=N2)C1CCCCC1` were, in that order, 45 nM, 4600 nM, 16 nM and 287.
The like results for `CN(C(=O)CCCCCOc1ccc2c(c1)CN1CC(=O)NC1=N2)C1CCCCC1` were, in that order, 21 nM, 1900 nM, 12 nM and 158.
In experiment [3], `O=C1CN2Cc3cc(OCCCC(=O)N4CCCC4)ccc3N=C2N1` gave an IC25 of 1700 nM. The figures for the IC50 (in experiment [4]; on Phosphodiesterase 3) were 82000 nM and 340 nM, respectively. In the experiment filed under Homo sapiens [5], the Ratio was determined as 241.
In the case of `CN(C(=O)CCCOc1ccc2c(c1)CN1C(=N2)NC(=O)[C@@H]1c1ccccc1)C1CCCCC1`, in experiment [1] (setting [7]), the IC25 turned out to be 4200 nM. Further, the concentration for half-maximal inhibition (IC50) entry in the experiment listed under Homo sapiens [2] is “Not Active”; on Phosphodiesterase 3 it was 3800 nM.
Regarding `CN(C(=O)CCCOc1ccc2c(c1)CN1CC(=O)NC1=N2)C(c1ccccc1)c1ccccc1`, in experiment [3], the IC25 was found to be 60 nM. The half-maximal inhibitory concentration (IC50) in experiment [4] amounted to 9200 nM; on Phosphodiesterase 3, 15 nM. In addition, the Ratio in the experiment listed under Homo sapiens [5] is listed as 613.
Turning to `CN(C(=O)CCCOc1ccc2c(c1)CN1C(=N2)NC(=O)[C@@H]1Cc1ccccc1)C1CCCCC1`, the IC25 in experiment [1] (setting [7]) is greater than 10000 nM. Moreover, the IC50 entry in the experiment listed under Homo sapiens [2] was “Not Active”; on Phosphodiesterase 3, greater than 10000 nM.
The compound `CN(C(=O)CCCOc1ccc2c(c1)CN1C(=N2)NC(=O)[C@H]1c1ccccc1)C1CCCCC1` registered an IC25 in experiment [1] (setting [7]) of 3300 nM. Also, the IC50 result in the experiment listed under Homo sapiens [2] is “Not Active”; against Phosphodiesterase 3, 3300 nM.
In experiment [1] (setting [7]), `CC(C)[C@@H]1C(=O)NC2=Nc3ccc(OCCCC(=O)N(C)C4CCCCC4)cc3CN21` displayed an IC25 of 6000 nM. The IC50 result in the experiment listed under Homo sapiens [2] is on record as “Not Active”; at Phosphodiesterase 3, 10000 nM.
For the compound `CC(C)[C@H]1C(=O)NC2=Nc3ccc(OCCCC(=O)N(C)C4CCCCC4)cc3CN21`, the IC25 in experiment [1] (setting [6]) was found to be 6400 nM. Further, the results for the IC50 entry in the experiment filed under Homo sapiens [2] and on Phosphodiesterase 3 were “Not Active” and greater than 10000 nM, respectively.
As to `O=C1CN2Cc3cc(OCCCC(=O)N4CCCCC4)ccc3N=C2N1`, the IC25 in experiment [3] is 1500 nM. Further, the IC50 in experiment [4] was found to be 14500 nM; at Phosphodiesterase 3 it was 260 nM. For the same compound, in the experiment listed under Homo sapiens [5], the Ratio was determined as 56.
As for `CN(C(=O)CCCOc1ccc2c(c1)CN1NC(=O)NC1=N2)C1CCCCC1`, in experiment [1] (setting [6]), the IC25 was 180 nM. Moreover, the IC50 entry was “Not Active” in the experiment filed under Homo sapiens [2] and 500 nM on Phosphodiesterase 3.
Compound `CNC(=O)CCCOc1ccc2c(c1)CN1CC(=O)NC1=N2` displayed an IC25 in experiment [1] (setting [7]) of 1300 nM. Also, the IC50 result in the experiment filed under Homo sapiens [2] is recorded as “Not Active”; against Phosphodiesterase 3 it was 1600 nM.
`O=C1CN2Cc3cc(OCCCC(=O)N(C4CCCCC4)C4CCCCC4)ccc3N=C2N1`: in experiment [3], the IC25 came out at 16 nM. Also, the results for the IC50 (in experiment [4]; against Phosphodiesterase 3) were 420 nM and 1.45 nM, respectively. The Ratio in the experiment filed under Homo sapiens [5] turned out to be 300.
The like results for `CN(C(=O)COc1ccc2c(c1)CN1CC(=O)NC1=N2)C1CCCCC1` were, in that order, 4400 nM, 7000 nM, 820 nM and 8.5.
For the compound `CN(C(=O)CCC[S+]([O-])c1ccc2c(c1)CN1CC(=O)NC1=N2)C1CCCCC1` (stereo not given), in experiment [1] (setting [6]), it took 6200 nM to reach the 25% level (IC25). The IC50 entry is on record as “Not Active” in the experiment listed under Homo sapiens [2] and 1700 nM on Phosphodiesterase 3.
Take `O=C1CN2Cc3cc(OCCCC(=O)N4CCCc5ccccc54)ccc3N=C2N1`: the IC25 in experiment [3] is 160 nM. In addition, the half-maximal inhibitory concentration (IC50) in experiment [4] turned out to be 1050 nM; on Phosphodiesterase 3 it was 10 nM. The Ratio in the experiment filed under Homo sapiens [5] is 105.
Consider `COC1=NC2=Nc3ccc(OCCCC(=O)N(C)C4CCCCC4)cc3CN2C1`, for which, in experiment [1] (setting [7]), it took 2700 nM to reach the 25% level (IC25). Moreover, the IC50 result in the experiment filed under Homo sapiens [2] is “Not Active”; against Phosphodiesterase 3, 9600 nM.
Turning to `CN(Cc1ccccc1)C(=O)CCCOc1ccc2c(c1)CN1CC(=O)NC1=N2`, the concentration for an effect of 25% (IC25) in experiment [3] worked out at 240 nM. Further, the IC50 in experiment [4] was 980 nM; against Phosphodiesterase 3, 26 nM. Moreover, the Ratio in the experiment listed under Homo sapiens [5] was 38.
In turn, `CN(C(=O)CCCOc1ccc2c(c1)CN1CCNC1=N2)C1CCCCC1` yielded an IC25 in experiment [1] (setting [6]) of 21000 nM. Further, the IC50 entry is “Not Active” in the experiment listed under Homo sapiens [2] and 27000 nM against Phosphodiesterase 3.
As for `CN(C(=O)CCCOc1ccc2c(c1)CN1C(=N2)NC(=O)[C@H]1Cc1ccccc1)C1CCCCC1`, in experiment [1] (setting [7]), the IC25 is greater than 10000 nM. Moreover, the IC50 entry is reported as “Not Active” in the experiment filed under Homo sapiens [2] and greater than 10000 nM against Phosphodiesterase 3.
In turn, `CN(C(=O)CCCCOc1ccc2c(c1)CN1CC(=O)NC1=N2)C1CCCCC1` showed an IC25 in experiment [3] of 22 nM. The IC50 in experiment [4] is 860 nM; on Phosphodiesterase 3 it was 4.6 nM. In addition, the Ratio in the experiment filed under Homo sapiens [5] is on record as 187.
Compound `O=C(O)CN(C(=O)CCCOc1ccc2c(c1)CN1CC(=O)NC1=N2)C1CCCCC1` displayed a 25% effect concentration (IC25) in experiment [3] of 100 nM. For the same compound, the IC50 in experiment [4] amounted to 5200 nM; against Phosphodiesterase 3, 5 nM. Further, in the experiment filed under Homo sapiens [5], the Ratio is 1040.
In experiment [1] (setting [7]), `O=C(O)CCCOc1ccc2c(c1)CN1CC(=O)NC1=N2` gave a 25% effect concentration (IC25) of 130 nM. The 50% inhibitory concentration (IC50) entry in the experiment filed under Homo sapiens [2] is on record as “Not Active”; against Phosphodiesterase 3, 280 nM.
Turning to `O=C1CN2Cc3cc(OCCCC(=O)N4CCCC5CCCCC54)ccc3N=C2N1` (stereo not given), the concentration for an effect of 25% (IC25) in experiment [3] worked out at 200 nM. Besides, the IC50 in experiment [4] was 880 nM; at Phosphodiesterase 3, 13.5 nM. In addition, the Ratio in the experiment listed under Homo sapiens [5] worked out at 65.
Compound `O=C1CN2Cc3cc(OCCCC(=O)N(Cc4ccccc4)Cc4ccccc4)ccc3N=C2N1` displayed an IC25 in experiment [3] of 60 nM.
`CN(C(=O)CCCOc1ccc2c(c1)CN1CCC(=O)NC1=N2)C1CCCCC1` came in with an IC25 in experiment [1] (setting [7]) of 100 nM. The IC50 in experiment [4] came out at 1900 nM; against Phosphodiesterase 3, 130 nM. Also, the Ratio in the experiment filed under Homo sapiens [5] came out at 14.6.
As for `CC(C)N(C(=O)CCCOc1ccc2c(c1)CN1CC(=O)NC1=N2)C1CCCCC1`, in experiment [1] (setting [6]), the 25% effect level (IC25) was put at 15 nM. Also, the IC50 was found to be 260 nM in experiment [4] and 3.2 nM on Phosphodiesterase 3. In addition, the Ratio in the experiment filed under Homo sapiens [5] stood at 81.
In experiment [1] (setting [7]), `CN(C(=O)CCCOc1ccc2c(c1Cl)CN1CC(=O)NC1=N2)C1CCCCC1` returned an IC25 of 100 nM. Also, the IC50 in experiment [4] came out at 1100 nM; on Phosphodiesterase 3, 14 nM. Also, the Ratio in the experiment filed under Homo sapiens [5] was 79.
The like results for `CN(C(=O)CCCOc1ccc2c(c1)CN1CC(=O)NC1=N2)C1CCCC1` were, in that order, 25 nM, 1450 nM, 48 nM and 30.
As to `O=C1CN2Cc3cc(OCCCC(=O)N(CCCCO)C4CCCCC4)ccc3N=C2N1`, the concentration for an effect of 25% (IC25) in experiment [1] (setting [7]) turned out to be 7.2 nM. Further, the IC50 amounted to 4000 nM in experiment [4] and 6.4 nM on Phosphodiesterase 3. Further, in the experiment filed under Homo sapiens [5], the Ratio was found to be 625.
Take `CN(C(=O)CCCOc1ccc2c(c1)CN1CC(=O)NC1=N2)c1ccccc1`: the IC25 in experiment [3] was determined as 350 nM. In addition, the results for the IC50 (in experiment [4]; against Phosphodiesterase 3) were 390 nM and 26 nM, respectively. Besides, in the experiment filed under Homo sapiens [5], the Ratio was 15.
